According to ChEMBL document CHEMBL1124104, “(Acyloxy)benzophenones and (acyloxy)-4-pyrones. A new class of inhibitors of human neutrophil elastase” (J Med Chem, 1988):

Experiments:
[1] = target: T1, Neutrophil elastase (Homo sapiens, UniProt P08246); assay: Inhibitory activity against human leukocyte elastase at 10e-7 M
T1 sequence (P08246 whole entry): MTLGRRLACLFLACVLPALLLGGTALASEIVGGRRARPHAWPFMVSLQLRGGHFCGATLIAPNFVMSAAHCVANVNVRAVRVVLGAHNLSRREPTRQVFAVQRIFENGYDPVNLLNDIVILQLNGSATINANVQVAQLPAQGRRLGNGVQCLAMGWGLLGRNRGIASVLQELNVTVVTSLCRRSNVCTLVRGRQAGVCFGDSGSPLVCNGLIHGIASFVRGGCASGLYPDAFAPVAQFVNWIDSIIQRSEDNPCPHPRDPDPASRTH

[2] = Inhibitory activity against Hog pancreatic elastase; IA = Inactive at 10e-6; set-up: species or system Sus scrofa
[3] = target: T1, Neutrophil elastase; assay: Binding affinity towards human leukocyte elastase at 10e-8 M
Method in brief: (§1)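 HLE activity followed as rise in absorbance at 410 nm from nitroanilide release; substrate (methoxysuccinyl)Ala-Ala-Pro-Val nitroanilide at 10⁻⁴ M. Run in 0.2 M Tris, pH 8.0, 30 °C. Inhibitors and substrate dissolved in DMSO, which made up 10% of the final medium. Enzyme titrated to give 0.12 OD unit/min per 10 mm path.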

[4] = Inhibitory activity against pancreatic elastase; IA = Inactive at 10e-6
[5] = target: T2, Neutrophil elastase (Homo sapiens) (UniProt P08246); settings: 2 uM
T2 sequence (whole entry): T1 sequence (P08246 whole entry)

[6] = target: T2, Neutrophil elastase (Homo sapiens); settings: 2 uM; remark: listed apart in the source
[7] = target: T2, Neutrophil elastase (Homo sapiens); settings: 2 uM; remark: listed apart in the source
[8] = target: T2, Neutrophil elastase (Homo sapiens); settings: 3 uM
[9] = target: T2, Neutrophil elastase (Homo sapiens); settings: 3 uM; remark: listed apart in the source
[10] = target: T2, Neutrophil elastase (Homo sapiens); settings: 3 uM; remark: listed apart in the source
[11] = target: T2, Neutrophil elastase (Homo sapiens); settings: 1 uM
[12] = target: T2, Neutrophil elastase (Homo sapiens); settings: 1 uM; remark: listed apart in the source
[13] = target: T2, Neutrophil elastase (Homo sapiens); settings: 1 uM; remark: listed apart in the source
[14] = Inhibitory activity against Hog pancreatic elastase; IA = Inactive at 1e-5M; set-up: species or system Sus scrofa
[15] = Inhibitory activity against pancreatic elastase; IA = Inactive at 1e-5M
[16] = target: T2, Neutrophil elastase (Homo sapiens); assay: Inhibitory activity against [14C]-Elastin hydrolysis at 0.5 uM concentration and 2 hr.
Method in brief: (§2)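 Elastase digestion of [¹⁴C]elastin, quantitated by radiolabel release (method of Bielefeld et al.). Substrate, inhibitor and elastase were all present for the whole run, and % inhibition was read at 1, 2 and 3 h.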

[17] = target: T2, Neutrophil elastase (Homo sapiens); assay: Inhibitory activity against [14C]elastin hydrolysis at 0.5 uM concentration and 3h.; method in brief: as §2
[18] = target: T2, Neutrophil elastase (Homo sapiens); assay: Inhibitory activity against [14C]elastin hydrolysis at 1 uM concentration and 1h.; method in brief: as §2
[19] = target: T2, Neutrophil elastase (Homo sapiens); assay: Inhibitory activity against [14C]elastin hydrolysis at 1 uM concentration and 2 hr.; method in brief: as §2
[20] = target: T2, Neutrophil elastase (Homo sapiens); assay: Inhibitory activity against [14C]elastin hydrolysis at 1 uM concentration and 3h.; method in brief: as §2
[21] = target: T1, Neutrophil elastase; assay: Inhibitory activity against human leukocyte elastase at 10e-8 M
[22] = target: T2, Neutrophil elastase (Homo sapiens); assay: Inhibitory activity against [14C]elastin hydrolysis at 2 uM concentration and 1h.; method in brief: as §2
[23] = target: T2, Neutrophil elastase (Homo sapiens); assay: Inhibitory activity against [14C]-Elastin hydrolysis at 2 uM concentration and 2 hr.; method in brief: as §2
[24] = target: T2, Neutrophil elastase (Homo sapiens); assay: Inhibitory activity against [14C]-Elastin hydrolysis at 2 uM concentration and 3h.; method in brief: as §2
[25] = Inhibitory activity against Hog pancreatic elastase IA = Inactive at 10e-5 M; set-up: species or system Sus scrofa
[26] = target: T2, Neutrophil elastase (Homo sapiens); assay: Inhibitory activity against [14C]elastin hydrolysis at 0.5 uM concentration and 1h.; method in brief: as §2
[27] = Inhibitory activity against pancreatic elastase; IA = Inactive at 10e-5 M
[28] = target: T1, Neutrophil elastase; assay: Inhibitory activity against human leukocyte elastase;IA = Inactive at 10e-4 M; method in brief: as §1

With `CC(C)(C)C(=O)Oc1ccc(C(=O)c2ccc(OC(=O)C(C)(C)C)cc2)cc1` the IC50 [1] was 0.12 µM, the IC50 [2] was “Not Active” and the Ki [3] was 0.071 µM. The IC50 [4] was “Not Active”, the inhibition [5] was 62% and the inhibition [6] was 42%. It also gave an inhibition [7] of 46%, an inhibition [8] of 77% and an inhibition [9] of 77%. The inhibition [10] was 67%, the inhibition [11] was 34% and the inhibition [12] was 28%. It also gave an inhibition [13] of 15%.
With `CC(C)(C)C(=O)Oc1ccc(C(=O)c2ccccc2)cc1` the IC50 [14] was “Not Active” and the IC50 [15] was “Not Active”.
In the case of `CC(C)(C)C(=O)Oc1ccc(C(=O)c2ccc(OC(=O)C(C)(C)C)cc2OC(=O)C(C)(C)C)c(OC(=O)C(C)(C)C)c1`, the inhibition [16] is reported as 38%, the inhibition [17] is reported as 21% and the inhibition [18] is reported as 62%. The inhibition [19] was 72%, the inhibition [20] was 59% and the IC50 [21] was 0.027 µM. It also gave an inhibition [22] of 81%, an inhibition [23] of 85% and an inhibition [24] of 82%. For the same compound, the IC50 [25] was “Not Active”, the Ki [3] was 0.068 µM and the inhibition [26] was 38%. The IC50 [27] was “Not Active”.
With `CC(C)(C)C(=O)Oc1coc(CO)cc1=O` the IC50 [28] was “Not Active”.
